In ChEMBL document CHEMBL1122411 (J Med Chem, 1983):

Key:
Mus musculus [1] = species: Mus musculus; experiment: Percentage increase in life span after 12-19 days; format: functional
Outline: (§1)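 Male B6D2F1J mice (20–25 g), randomized after i.p. inoculation with 10^5 L1210 ascitic leukemia cells on day 0. Drug in water, pH 7.5–8.0, given i.p. on a q2d×5, qd×9 (from day 1) or b.i.d.×10 schedule; 5 mice per group. %ILS = [(T/C) − 1]100 from median survival days of treated versus control mice. Range is survival days.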

Mus musculus [2] = species: Mus musculus; experiment: Percentage increase in life span after 8-17 days; format: functional; outline: as §1
Mus musculus [3] = species: Mus musculus; experiment: Percentage increase in life span after 12-16 days; format: functional; outline: as §1
Mus musculus [4] = experiment: Toxicity in mice after 9-11 days at a dose of 2 mg/kg/day; value is 10/8.5; format: functional
Mus musculus [5] = experiment: Weight change on day 7 in L1210 Lymphoid Leukemia in mice at a dose of 8 mg/kg/day (qdx9); format: functional
Outline: (§2)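 Male B6D2F1J mice (20–25 g) were inoculated i.p. with 10⁵ L1210 ascites cells on day 0 and randomized into groups of 5. Drug in water at pH 7.5–8.0 was given i.p. daily for 9 days (qd×9) from day 1. Animals were weighed after 7 days, and the % body-weight change was recorded under a standard NCI protocol.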

Mus musculus [6] = experiment: Weight change on day 7 in L1210 Lymphoid Leukemia in mice at a dose of 12 mg/kg/day (b.i.d. x10); format: functional
Outline: (§3)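 Male B6D2F₁J mice (20–25 g) bearing ip L1210 ascites (10⁵ cells, day 0) were used, 5 per group. Drug was given ip in water at pH 7.5–8.0 from day 1 on q2d×5, qd×9 or b.i.d.×10 schedules. Animals were weighed after 7 days and percent weight change recorded.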

Mus musculus [7] = experiment: Toxicity in mice after 10-24 days at a dose of 15 mg/kg/day; value is 21/9; format: functional
Mus musculus [8] = experiment: Toxicity in mice after 9-24 days at a dose of 12 mg/kg/day; value is 18/9; format: functional
Mus musculus [9] = experiment: Weight change on day 7 in L1210 Lymphoid Leukemia in mice at a dose of 9 mg/kg/day (b.i.d. x10); format: functional
Outline: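 L1210 ascitic leukemia was implanted i.p. (10⁵ cells, day 0) in male B6D2F1J mice of 20–25 g, 5 per group. Dosing was b.i.d.×10, except that on days 5 and 6 a single double-dose injection was given. The % weight change was recorded at day 7.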

[10] = target: Dihydrofolate reductase (Lactobacillus casei) (UniProt P00381); settings: Lacticaseibacillus casei
Dihydrofolate reductase (Lactobacillus casei), sequence (P00381 whole entry): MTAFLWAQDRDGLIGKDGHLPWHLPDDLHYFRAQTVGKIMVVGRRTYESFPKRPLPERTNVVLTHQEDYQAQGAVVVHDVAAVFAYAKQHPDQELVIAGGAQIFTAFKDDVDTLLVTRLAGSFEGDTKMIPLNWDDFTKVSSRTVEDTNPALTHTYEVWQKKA

[11] = target: T1, Dihydrofolate reductase (Mus musculus) (UniProt P00375); experiment: Binding affinity to Dihydrofolate reductase of L1210 cell line using [H]MTX as radioligand; format: cell-based
T1 sequence (whole entry): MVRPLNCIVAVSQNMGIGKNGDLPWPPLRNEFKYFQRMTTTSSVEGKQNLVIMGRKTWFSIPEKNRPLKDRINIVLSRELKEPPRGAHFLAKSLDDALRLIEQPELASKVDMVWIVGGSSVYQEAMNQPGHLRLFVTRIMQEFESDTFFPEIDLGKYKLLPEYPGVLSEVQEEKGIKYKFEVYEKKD
Outline: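 Competitive [³H]MTX binding to dihydrofolate reductase from L1210 leukemia. Ascites cells from tumor-bearing mice were washed and lysed before use. The assay ran at 37 °C in 0.1 M potassium phosphate, pH 6.8. ID₅₀ was read as inhibition of radioligand binding, with MTX included in each experiment.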

Mus musculus [12] = species: Mus musculus; experiment: (§4) Percentage increase in life span after 12-20 days; format: functional; outline: as §1
Mus musculus [13] = experiment: Toxicity in mice after 17-19 days at a dose of 40 mg/kg/day; value is 18/9; format: functional
L1210 = experiment: cytotoxicity against L1210 cells; format: functional; settings: Mus musculus, read-out: ID50 (the source's name)
Mus musculus [14] = experiment: Weight change on day 7 in L1210 Lymphoid Leukemia in mice at a dose of 2 mg/kg/day (qdx9); format: functional; outline: as §3
Mus musculus [15] = experiment: Weight change on day 7 in L1210 Lymphoid Leukemia in mice at a dose of 4 mg/kg/day (qdx9); format: functional; outline: as §2
[16] = Tested for substrate activity of compound for Carboxypeptidase G1 (exp 2)
Outline: (§5)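 Cleavage by carboxypeptidase G₁ was followed as the A320 change on release of the pteroate. Conditions were 37 °C in 0.05 M potassium phosphate, pH 6.7, with 100 μM ZnSO₄. Enzyme was diluted in 1% BSA to give ΔA320 of 0.02–0.2/min. Km and Vmax came from Lineweaver-Burk plots. Ki came from competitive runs varying analogue against fixed MTX, or vice versa.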

[17] = test system: Carboxypeptidase G1 (Pseudomonas); experiment: Tested for substrate activity of compound for Carboxypeptidase G1
Mus musculus [18] = species: Mus musculus; experiment: Percentage increase in life span after 12-22 days; format: functional; outline: as §1
[19] = Tested for substrate activity of compound for Carboxypeptidase G1; set-up: species or system Mus musculus; outline: as §5
[20] = target: Dihydrofolate reductase (Lactobacillus casei) (UniProt P00381); settings: Lacticaseibacillus casei; remark: listed apart in the source
Mus musculus [21] = experiment: Toxicity in mice after 16-18 days at a dose of 9 mg/kg/day; value is 17/9; format: functional
Mus musculus [22] = species: Mus musculus; experiment: Percentage increase in life span after 16-18 days; format: functional; outline: as §1
Mus musculus [23] = experiment: Weight change on day 7 in L1210 Lymphoid Leukemia in mice at a dose of 20 mg/kg/day (qdx9); format: functional; outline: as §3
Mus musculus [24] = experiment: Toxicity in mice after 12-16 days at a dose of 20 mg/kg/day; value is 14/9; format: functional
Mus musculus [25] = experiment: Toxicity in mice after 8-17 days at a dose of 4 mg/kg/day; value is 11/8.5; format: functional
Mus musculus [26] = experiment: Toxicity in mice after 12-19 days at a dose of 8 mg/kg/day; value is 12/8.5; format: functional
Mus musculus [27] = species: Mus musculus; experiment: as §4; format: functional; outline: as §1; remark: listed apart in the source
Mus musculus [28] = experiment: Toxicity in mice after 12-22 days at a dose of 60 mg/kg/day; value is 21/9; format: functional
Mus musculus [29] = experiment: Toxicity in mice after 12-20 days at a dose of 40 mg/kg/day; value is 14/9; format: functional
Mus musculus [30] = experiment: Weight change on day 7 in L1210 Lymphoid Leukemia in mice at a dose of 40 mg/kg/day (qdx9); format: functional; outline: as §2
[31] = target: T1, Dihydrofolate reductase (Mus musculus)
[32] = target: T1, Dihydrofolate reductase (Mus musculus); experiment: Binding affinity to Dihydrofolate reductase of L1210/R71 using spectrophotometric assay
Outline: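 The enzyme was isolated from MTX-resistant L1210/R71 cultured cells and purified on MTX-agarose. The assay measured ΔA340 at 22 °C in 0.1 M Tris, pH 7.0, with 62 nM enzyme. Enzyme was preincubated 2 min with inhibitor and NADPH, and dihydrofolate was then added to start the reaction. ID₅₀ determined.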

Mus musculus [33] = experiment: Toxicity in mice after 12-20 days at a dose of 20 mg/kg/day; value is 13/9; format: functional
Mus musculus [34] = species: Mus musculus; experiment: Percentage increase in life span after 9-11 days; format: functional; outline: as §1
Mus musculus [35] = experiment: Weight change on day 7 in L1210 Lymphoid Leukemia in mice at a dose of 60 mg/kg/day (qdx9); format: functional; outline: as §2
Mus musculus [36] = species: Mus musculus; experiment: Percentage increase in life span after 9-24 days; format: functional; outline: as §1
Mus musculus [37] = experiment: Weight change on day 7 in L1210 Lymphoid Leukemia in mice at a dose of 15 mg/kg/day (b.i.d. x10); format: functional; outline: as §3
Mus musculus [38] = species: Mus musculus; experiment: Percentage increase in life span after 10-24 days; format: functional; outline: as §1
Mus musculus [39] = species: Mus musculus; experiment: Percentage increase in life span after 17-19 days; format: functional; outline: as §1

Compound CN(Cc1cnc2nc(N)nc(N)c2n1)c1ccc(C(=O)NC(CCCC(=O)O)C(=O)O)cc1 (stereo unspecified) has an ILS (Mus musculus [1]) of 41%, an ILS (Mus musculus [2]) of 29% and an ILS (Mus musculus [3]) of 56%. It also gave a T/C (Mus musculus [4]) of 10, a Weight change (Mus musculus [5]) of 2% and a Weight change (Mus musculus [6]) of -3%. For the same compound, the T/C (Mus musculus [7]) was 21, the T/C (Mus musculus [8]) was 18 and the Weight change (Mus musculus [9]) was -3%. The ID50 [10] was 6.9 nM, the ID50 [11] was 1.4 nM and the ILS (Mus musculus [12]) was 44%. The T/C (Mus musculus [13]) was 18, the IC50 (L1210) was 30 nM and the Weight change (Mus musculus [14]) was 10%. The Weight change (Mus musculus [15]) was 7%, the Ki [16] was 3220 nM and the Km [17] was 196 µM. The Vmax [17] was 0.124 min⁻¹, the ILS (Mus musculus [18]) was 133% and the Ki [19] was 2770 nM. The ID50 [20] was 12 nM, the T/C (Mus musculus [21]) was 17 and the ILS (Mus musculus [22]) was 89%. It also gave a Weight change (Mus musculus [23]) of 7%, a T/C (Mus musculus [24]) of 14 and a T/C (Mus musculus [25]) of 11. The T/C (Mus musculus [26]) was 12, the ILS (Mus musculus [27]) was 55% and the T/C (Mus musculus [28]) was 21. It also gave a T/C (Mus musculus [29]) of 14, a Weight change (Mus musculus [30]) of 2% and an ID50 [31] of 6.7 nM. It also gave an ID50 [32] of 39 nM, a T/C (Mus musculus [33]) of 13 and an ILS (Mus musculus [34]) of 18%. It also gave a Weight change (Mus musculus [35]) of -6%, an ILS (Mus musculus [36]) of 100% and a Weight change (Mus musculus [37]) of -7%. It also gave an ILS (Mus musculus [38]) of 133% and an ILS (Mus musculus [39]) of 100%.
